ChEMBL document CHEMBL2380254, “Optimization of tocotrienols as antiproliferative and antimigratory leads” (Eur J Med Chem, 2013)

What was measured:
Assay type in all cases: functional
[1] = tested on: Malme-3M; test: Growth inhibition of human MALME-3M cells after 48 hrs by sulforhodamine B assay
Procedure, shortened: (§1)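 NCI-60 panel cells grown in RPMI 1640 with 5% FBS and 2 mM L-glutamine, seeded at 5000–40,000 cells/well and preincubated 24 h. Five 10-fold dilutions (0.001–100 µM) from DMSO stocks were added for 48 h at 37 °C. Adherent cells were fixed with cold TCA (10% final) for 60 min at 4 °C, stained with 0.4% SRB, and read at 515 nm. GI50 was set where 100×(T−T0)/(C−T0)=50.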

[2] = tested on: T47D; test: Growth inhibition of human T47D cells after 48 hrs by sulforhodamine B assay
Procedure, shortened: (§2)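 NCI-60 five-dose screen. Cells were grown in RPMI 1640 with 5% FBS and 2 mM L-glutamine, plated at 5000–40,000 cells/well and incubated 24 h before dosing, with T0 plates TCA-fixed. DMSO stocks were diluted to doses of […] and exposed 48 h at 37 °C, 5% CO2. Cells were fixed with cold TCA (final 10%, 60 min, 4 °C), stained with 0.4% SRB in 1% acetic acid for 10 min, solubilized in 10 mM trizma base and read at 515 nm. GI50 is where 100×(T−T0)/(C−T0)=50.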

[3] = tested on: UACC-62; test: Growth inhibition of human UACC62 cells assessed as cell growth at 10 uM after 48 hrs by sulforhodamine B assay; conditions: UACC-62, 48 h, read-out: Activity
Procedure, shortened: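 Single-dose NCI-60 test at 10 µM. Cells were grown in RPMI 1640 with 5% FBS and 2 mM L-glutamine, preincubated 24 h, with T0 plates TCA-fixed. Exposure was 48 h at 37 °C, 5% CO2. Cells were fixed with cold TCA (final 10%, 4 °C, 60 min), stained with SRB and read at 515 nm. Percent growth was taken relative to T0 and untreated control; negative values denote cell kill.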

[4] = tested on: SNB-19; test: Growth inhibition of human SNB19 cells after 48 hrs by sulforhodamine B assay; conditions: SNB-19, 48 h; procedure, shortened: as §2
[5] = tested on: MCF7; test: Growth inhibition of human MCF7 cells assessed as cell growth at 10 uM after 48 hrs by sulforhodamine B assay; conditions: MCF7, 48 h, read-out: Activity
Procedure, shortened: (§3)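 Single-dose NCI-60 screen: adherent cells in RPMI 1640 with 5% FBS were exposed to 10 µM for 48 h at 37 °C after a 24 h preincubation. They were fixed in situ with cold TCA (10% final), stained with 0.4% SRB in 1% acetic acid, solubilized in 10 mM Tris base, and read at 515 nm. Percent growth was taken relative to time-zero and control plates.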

[6] = tested on: Malme-3M; test: Growth inhibition of human MALME-3M cells assessed as cell growth at 10 uM after 48 hrs by sulforhodamine B assay; conditions: read-out: Activity; procedure, shortened: as §3
[7] = tested on: NCI-H23; test: Growth inhibition of human NCI-H23 cells assessed as cell growth at 10 uM after 48 hrs by sulforhodamine B assay; conditions: NCI-H23, 48 h, read-out: Activity; procedure, shortened: as §3
[8] = tested on: 786-0; test: Growth inhibition of human 786-0 cells after 48 hrs by sulforhodamine B assay; conditions: 786-0, 48 h
Procedure, shortened: (§4)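 NCI-60 screen: cells in RPMI 1640 with 5% FBS and 2 mM glutamine, 5000–40,000 cells/well, preincubated 24 h. Five concentrations (10-fold dilutions; 100 to 0.001 µM) applied for 48 h at 37 °C. TCA fixation, SRB stain, absorbance at 515 nm. Time-zero plates included; GI50 where 100×(T−T0)/(C−T0)=50.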

[9] = tested on: NCI-H23; test: Growth inhibition of human NCI-H23 cells after 48 hrs by sulforhodamine B assay; conditions: NCI-H23, 48 h; procedure, shortened: as §1
[10] = Growth inhibition of human NCI-ADR-RES cells assessed as cell growth at 10 uM after 48 hrs by sulforhodamine B assay; conditions: read-out: Activity; procedure, shortened: as §3
[11] = tested on: SK-MEL-2; test: Growth inhibition of human SK-MEL-2 cells assessed as cell growth at 10 uM after 48 hrs by sulforhodamine B assay; conditions: SK-MEL-2, 48 h, read-out: Activity; procedure, shortened: as §3
[12] = tested on: MDA-MB-468; test: Growth inhibition of human MDA-MB-468 cells after 48 hrs by sulforhodamine B assay; conditions: MDA-MB-468, 48 h; procedure, shortened: as §1
[13] = tested on: NCI-H522; test: Growth inhibition of human NCI-H522 cells assessed as cell growth at 10 uM after 48 hrs by sulforhodamine B assay; conditions: NCI-H522, 48 h, read-out: Activity; procedure, shortened: as §3
[14] = tested on: NCI-H522; test: Growth inhibition of human NCI-H522 cells after 48 hrs by sulforhodamine B assay; conditions: NCI-H522, 48 h; procedure, shortened: as §1
[15] = tested on: LOX IMVI; test: Growth inhibition of human LOXIMVI cells assessed as cell growth at 10 uM after 48 hrs by sulforhodamine B assay; conditions: read-out: Activity
Procedure, shortened: (§5)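 NCI-60 single-dose screen at 10 µM: cells in RPMI 1640 with 5% FBS, preincubated 24 h, then exposed 48 h at 37 °C. TCA fixation (16% final for suspension cells), SRB staining, absorbance 515 nm. Percent growth relative to time-zero and untreated control plates; negative values indicate cell kill.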

[16] = tested on: SF-268; test: Growth inhibition of human SF268 cells assessed as cell growth at 10 uM after 48 hrs by sulforhodamine B assay; conditions: SF-268, 48 h, read-out: Activity; procedure, shortened: as §3
[17] = tested on: SR; test: Growth inhibition of human SR cells after 48 hrs by sulforhodamine B assay
Procedure, shortened: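 Suspension leukemia line in RPMI 1640 with 5% FBS and 2 mM L-glutamine, NCI-60 five-dose format ([…]), 48 h at 37 °C. Settled cells were fixed with 80% TCA (final 16%), stained with SRB and read at 515 nm. GI50 is where 100×(T−T0)/(C−T0)=50, with T0 measured at dosing.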

[18] = tested on: UACC-62; test: Growth inhibition of human UACC62 cells after 48 hrs by sulforhodamine B assay; conditions: UACC-62, 48 h; procedure, shortened: as §2
[19] = Growth inhibition of human Hs 578T cells after 48 hrs by sulforhodamine B assay; procedure, shortened: as §4
[20] = tested on: PC-3; test: Growth inhibition of human PC3 cells assessed as cell growth at 10 uM after 48 hrs by sulforhodamine B assay; conditions: PC-3, 48 h, read-out: Activity; procedure, shortened: as §3
[21] = tested on: SF-539; test: Growth inhibition of human SF539 cells assessed as cell growth at 10 uM after 48 hrs by sulforhodamine B assay; conditions: SF-539, 48 h, read-out: Activity; procedure, shortened: as §3
[22] = tested on: MDA-MB-435; test: Growth inhibition of human MDA-MB-435 cells after 48 hrs by sulforhodamine B assay; conditions: MDA-MB-435, 48 h; procedure, shortened: as §1
[23] = tested on: IGROV-1; test: Growth inhibition of human IGROV1 cells assessed as cell growth at 10 uM after 48 hrs by sulforhodamine B assay; conditions: IGROV-1, 48 h, read-out: Activity; procedure, shortened: as §5
[24] = Growth inhibition of human NCI-ADR-RES cells after 48 hrs by sulforhodamine B assay; procedure, shortened: as §1
[25] = tested on: KM12; test: Growth inhibition of human KM12 cells assessed as cell growth at 10 uM after 48 hrs by sulforhodamine B assay; conditions: KM12, 48 h, read-out: Activity; procedure, shortened: as §5
[26] = tested on: HCT-15; test: Growth inhibition of human HCT15 cells after 48 hrs by sulforhodamine B assay; conditions: HCT-15, 48 h; procedure, shortened: as §4

| Compound | GI50 [1] [nM] | GI50 [2] [nM] | growth at 10 µM [3] [%] | GI50 [4] [nM] | growth at 10 µM [5] [%] | growth at 10 µM [6] [%] | growth at 10 µM [7] [%] | GI50 [8] [nM] | GI50 [9] [nM] | growth at 10 µM [10] [%] | growth at 10 µM [11] [%] | GI50 [12] [nM] | growth at 10 µM [13] [%] | GI50 [14] [nM] | growth at 10 µM [15] [%] | growth at 10 µM [16] [%] | GI50 [17] [nM] | GI50 [18] [nM] | GI50 [19] [nM] | growth at 10 µM [20] [%] | also measured |
| --- | --- | --- | --- | --- | --- | --- | --- | --- | --- | --- | --- | --- | --- | --- | --- | --- | --- | --- | --- | --- | --- |
| CC(C)=CCC/C(C)=C/CC/C(C)=C/CC[C@]1(C)CCc2c3c(c(C)c(C)c2O1)OCN(CCCCCO)C3 | 6900 | 6170 | 99.2 | 5990 | 24.3 | 106 | 94.5 | 6470 | 6670 | 82.5 | 107 | 4140 | 84.8 | 7080 | 40.2 | 75.9 | 4000 | 5870 | 7260 | 71.8 | growth at 10 µM [21]: 106%; GI50 [22]: 5800 nM; growth at 10 µM [23]: 63.7%; GI50 [24]: 5890 nM; growth at 10 µM [25]: 29.3%; GI50 [26]: 6240 nM |
| COc1ccc(CCN2COc3cc(C)c4c(c3C2)CC[C@@](C)(CC/C=C(\C)CC/C=C(\C)CCC=C(C)C)O4)cc1OC | 2030 | 1940 | 91.7 | 1660 | -65.7 | 72.9 | 50.7 | 1780 | 1850 | 49.1 | 86.4 | 1460 | -45.8 | 2080 | -77.7 | -75.2 | 2300 | 1640 | 2300 | 62.1 | growth at 10 µM [21]: 88.8%; GI50 [22]: 1660 nM; growth at 10 µM [23]: 31.8%; GI50 [24]: 2020 nM; growth at 10 µM [25]: -82.6%; GI50 [26]: 1930 nM |
| CC(C)=CCC/C(C)=C/CC/C(C)=C/CC[C@]1(C)CCc2c3c(cc(C)c2O1)OCN(CCCO)C3 | 2100 | 2010 | 93 | 1640 | -94.2 | 110 | 51.9 | 1860 | 1880 | -26.4 | 107 | 1560 | -72.9 | 1790 | -89.8 | -78.5 | 1040 | 1810 | 2030 | 50.8 | growth at 10 µM [21]: 74.4%; GI50 [22]: 1650 nM; growth at 10 µM [23]: -6.58%; GI50 [24]: 1960 nM; growth at 10 µM [25]: -77.4%; GI50 [26]: 1970 nM |
